Columns and labels:
Liver microsome = test: Drug metabolism in Sprague-Dawley rat liver microsomes assessed as formation of (2S,3S,4S,5R,6R)-6-((1-carboxy-2-(4-((6-methoxy-1-methyl-1H-benzo[d]imidazol-2-yl)methoxy)phenyl)ethylthio)carbonylamino)-3,4,5-trihydroxytetrahydro-2H-pyran-2-carboxylic acid at 20 uM after 4 hrs by radio-HPLC/LC-MS/MS analysis in presence of UDPGA and UDPGA/SAM; format: ADME
[1] = Drug metabolism in rat hepatocytes assessed as formation of 3-(4-((6-methoxy-1-methyl-1H-benzo[d]imidazol-2-yl)methoxy)phenyl)-2-(methylthio)propanoic acid at 30 uM after 3 hrs by radio-HPLC/LC-MS/MS analysis in presence of NADPH-generating system/SAM and UDPGA/SAM; format: ADME, cell-based, Hepatocyte
Cytochrome P450 2C9 [2] = target: T1, Cytochrome P450 2C9 (Homo sapiens, UniProt P11712); test: Activity of human CYP2C9 expressed in microsomes isolated from baculovirus infected insect cell assessed as enzyme-mediated 2-mercapto-3-(4-((6-methoxy-1-methyl-1H-benzo[d]imidazol-2-yl)methoxy)phenyl)propanoic acid formation at 20 uM after 2 hrs by radio-HPLC/LC-MS/MS analysis in presence of NADPH-generating system; format: ADME
How it was run: (§1)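 Baculovirus-insect-cell microsomes expressing the human CYP (1 mg/ml protein) were incubated with [14C]rivoglitazone (20 μM) in 50 mM potassium phosphate (pH 7.4) or 100 mM Tris-HCl (pH 7.5) with an NADPH-generating system (2 mM NADP+, 20 mM glucose 6-phosphate, 2 units/ml G6PDH, 10 mM MgCl2) for 2 h at 37°C. Insect-cell control supersomes served as the control. Reactions were stopped with acetonitrile, and the concentrated supernatants were analysed by radio-HPLC, LC-MS and LC-MS/MS.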

Cytochrome P450 2C9 [3] = target: T1, Cytochrome P450 2C9; test: Activity of human CYP2C9 expressed in microsomes isolated from baculovirus infected insect cell assessed as enzyme-mediated (2S,3S,4S,5R,6R)-6-((1-carboxy-2-(4-((6-methoxy-1-methyl-1H-benzo[d]imidazol-2-yl)methoxy)phenyl)ethylthio)carbonylamino)-3,4,5-trihydroxytetrahydro-2H-pyran-2-carboxylic acid formation at 20 uM after 2 hrs by radio-HPLC/LC-MS/MS analysis in presence of NADPH-generating system/SAM; format: ADME
[4] = Drug metabolism in monkey hepatocytes assessed as formation of 3-(4-((6-methoxy-1-methyl-1H-benzo[d]imidazol-2-yl)methoxy)phenyl)-2-(methylsulfinyl)propanamide at 30 uM after 3 hrs by radio-HPLC/LC-MS/MS analysis in presence of NADPH-generating system/SAM; settings: cynomolgus monkey
[5] = Drug metabolism in rat hepatocytes assessed as formation of 3-(4-((6-methoxy-1-methyl-1H-benzo[d]imidazol-2-yl)methoxy)phenyl)-2-(methylsulfinyl)propanamide at 30 uM after 3 hrs by radio-HPLC/LC-MS/MS analysis in presence of NADPH-generating system/SAM; format: ADME, cell-based, Hepatocyte
Cytochrome P450 2D6 [6] = target: T2, Cytochrome P450 2D6 (Homo sapiens, UniProt P10635); test: Activity of human CYP2D6 expressed in microsomes isolated from baculovirus infected insect cell assessed as enzyme-mediated 2-hydroxy-3-(4-((6-methoxy-1-methyl-1H-benzo[d]imidazol-2-yl)methoxy)phenyl)propanamide formation at 20 uM after 2 hrs by radio-HPLC/LC-MS/MS analysis in presence of NADPH-generating system and NADPH-generating system/SAM; format: ADME
Cytochrome P450 2D6 [7] = target: T2, Cytochrome P450 2D6; test: Activity of human CYP2D6 expressed in microsomes isolated from baculovirus infected insect cell assessed as enzyme-mediated 2-amino-3-((1-carboxy-2-(4-((6-methoxy-1-methyl-1H-benzo[d]imidazol-2-yl)methoxy)phenyl)ethyl)disulfanyl)propanoic acid formation at 20 uM after 2 hrs by radio-HPLC/LC-MS/MS analysis; format: ADME; how it was run: as §1
[8] = Drug metabolism in cynomolgus monkey liver microsomes assessed as formation of 2-mercapto-3-(4-((6-methoxy-1-methyl-1H-benzo[d]imidazol-2-yl)methoxy)phenyl)propanoic acid at 20 uM after 2 to 4 hrs by radio-HPLC/LC-MS/MS analysis in presence of UDPGA, UDPGA/SAM and NADPH-generating system; format: ADME, Macaca fascicularis
[9] = Drug metabolism in rat hepatocytes assessed as formation of 2-mercapto-3-(4-((6-methoxy-1-methyl-1H-benzo[d]imidazol-2-yl)methoxy)phenyl)propanamide at 30 uM after 3 hrs by radio-HPLC/LC-MS/MS analysis in presence of NADPH-generating system and NADPH-generating system/SAM; format: ADME, cell-based, Hepatocyte
[10] = target: T3, UDP-glucuronosyltransferase 2B7 (Homo sapiens, UniProt P16662); test: Activity of human UGT2B7 expressed in microsomes isolated from baculovirus infected insect cell assessed as enzyme-mediated 3-(4-((6-methoxy-1-methyl-1H-benzo[d]imidazol-2-yl)methoxy)phenyl)-2-(methylthio)propanoic acid formation at 20 uM after 4 hrs by radio-HPLC/LC-MS/MS analysis in presence of NADPH-generating system/SAM and UDPGA/SAM in presence of UDPGA and UDPGA/SAM; format: ADME
T3 sequence (P16662 whole entry): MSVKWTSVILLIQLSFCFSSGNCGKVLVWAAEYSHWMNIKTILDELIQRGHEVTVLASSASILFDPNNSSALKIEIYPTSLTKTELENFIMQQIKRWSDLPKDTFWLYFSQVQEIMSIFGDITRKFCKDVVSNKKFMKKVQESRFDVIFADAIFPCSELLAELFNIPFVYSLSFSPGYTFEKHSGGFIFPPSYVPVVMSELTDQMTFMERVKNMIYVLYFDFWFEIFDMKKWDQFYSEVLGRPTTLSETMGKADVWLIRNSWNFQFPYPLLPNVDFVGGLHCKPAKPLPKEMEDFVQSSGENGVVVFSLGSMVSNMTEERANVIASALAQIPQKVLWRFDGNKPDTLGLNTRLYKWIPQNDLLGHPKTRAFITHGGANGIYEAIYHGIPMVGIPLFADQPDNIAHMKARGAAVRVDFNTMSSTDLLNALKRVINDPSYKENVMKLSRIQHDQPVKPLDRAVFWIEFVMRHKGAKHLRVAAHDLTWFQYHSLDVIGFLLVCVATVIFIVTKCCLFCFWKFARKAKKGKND

[11] = target: T4, UDP-glucuronosyltransferase 1A3 (Homo sapiens, UniProt P35503); test: Activity of human UGT1A3 expressed in microsomes isolated from baculovirus infected insect cell assessed as enzyme-mediated compound formation treated with [14C]-rivoglitazone at 20 uM after 4 hrs by radio-HPLC/LC-MS/MS analysis in presence of UDPGA, UDPGA/SAM
T4 sequence (P35503 whole entry): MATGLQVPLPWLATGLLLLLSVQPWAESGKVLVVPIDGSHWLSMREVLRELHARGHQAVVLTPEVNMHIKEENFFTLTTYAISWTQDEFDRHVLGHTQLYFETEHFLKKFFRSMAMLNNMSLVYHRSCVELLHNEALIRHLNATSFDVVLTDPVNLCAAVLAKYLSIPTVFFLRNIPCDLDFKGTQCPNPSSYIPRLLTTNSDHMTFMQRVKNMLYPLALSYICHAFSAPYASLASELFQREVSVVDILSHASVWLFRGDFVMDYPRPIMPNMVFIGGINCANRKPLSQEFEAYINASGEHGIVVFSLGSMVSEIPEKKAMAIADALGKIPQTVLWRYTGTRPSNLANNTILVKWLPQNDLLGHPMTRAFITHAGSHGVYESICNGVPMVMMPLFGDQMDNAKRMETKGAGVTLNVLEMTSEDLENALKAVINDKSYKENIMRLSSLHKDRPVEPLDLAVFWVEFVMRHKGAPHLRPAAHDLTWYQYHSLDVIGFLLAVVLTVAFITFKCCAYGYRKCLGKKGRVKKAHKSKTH

T1 sequence (P11712 whole entry): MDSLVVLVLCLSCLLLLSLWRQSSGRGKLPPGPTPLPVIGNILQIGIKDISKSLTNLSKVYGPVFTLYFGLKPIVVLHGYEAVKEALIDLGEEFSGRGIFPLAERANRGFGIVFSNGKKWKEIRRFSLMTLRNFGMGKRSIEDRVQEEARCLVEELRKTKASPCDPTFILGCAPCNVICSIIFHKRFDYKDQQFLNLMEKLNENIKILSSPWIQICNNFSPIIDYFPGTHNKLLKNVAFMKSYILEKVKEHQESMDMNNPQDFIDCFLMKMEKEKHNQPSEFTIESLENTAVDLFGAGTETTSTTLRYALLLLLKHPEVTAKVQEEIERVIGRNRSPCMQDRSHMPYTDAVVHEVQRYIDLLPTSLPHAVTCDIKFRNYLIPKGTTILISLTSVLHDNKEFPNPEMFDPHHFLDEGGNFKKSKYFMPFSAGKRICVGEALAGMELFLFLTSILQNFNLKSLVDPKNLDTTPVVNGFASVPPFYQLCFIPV
T2 sequence (P10635 whole entry): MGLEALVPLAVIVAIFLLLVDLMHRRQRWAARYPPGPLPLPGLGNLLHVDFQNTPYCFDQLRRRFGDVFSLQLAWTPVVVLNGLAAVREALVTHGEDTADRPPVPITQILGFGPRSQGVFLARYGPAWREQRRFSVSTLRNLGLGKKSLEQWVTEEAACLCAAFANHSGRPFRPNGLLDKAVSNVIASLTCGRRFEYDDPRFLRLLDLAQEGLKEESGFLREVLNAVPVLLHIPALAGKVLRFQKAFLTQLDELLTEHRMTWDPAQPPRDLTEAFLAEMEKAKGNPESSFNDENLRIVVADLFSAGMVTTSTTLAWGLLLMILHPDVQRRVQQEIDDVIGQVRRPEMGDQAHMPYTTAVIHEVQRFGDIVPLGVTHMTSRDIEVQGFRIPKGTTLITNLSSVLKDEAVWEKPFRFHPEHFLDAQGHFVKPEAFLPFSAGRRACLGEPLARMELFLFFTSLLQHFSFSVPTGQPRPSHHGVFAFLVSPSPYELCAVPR

Drug metabolism (Liver microsome)	Drug metabolism [1]	Drug metabolism (Cytochrome P450 2C9 [2])	Drug metabolism (Cytochrome P450 2C9 [3])	Drug metabolism [4]	Drug metabolism [5]	Drug metabolism (Cytochrome P450 2D6 [6])	Drug metabolism (Cytochrome P450 2D6 [7])	Drug metabolism [8]	Drug metabolism [9]	Drug metabolism [10]	Drug metabolism [11]	SMILES
metabolite_detected	metabolite_not_detected	metabolite_detected	metabolite_not_detected	metabolite_not_detected	metabolite_detected	metabolite_detected	metabolite_not_detected	metabolite_detected	metabolite_not_detected	metabolite_not_detected		COc1ccc2nc(COc3ccc(C[14CH]4SC(=O)NC4=O)cc3)n(C)c2c1.Cl (racemic)
											metabolite_detected	COc1ccc2nc(COc3ccc(CC(S)C(=O)O)cc3)n(C)c2c1 (configuration not stated)

— ChEMBL document CHEMBL3526048, “In vitro metabolism of rivoglitazone, a novel peroxisome proliferator-activated receptor γ agonist, in rat, monkey, and human liver microsomes and freshly isolated hepatocytes” (Drug Metab Dispos, 2011)
